Test results reported in paper PMC2865690 (ChemMedChem, 2009).

What was measured:
mGluR5 [1] = assay: mGluR5 potentiation; type: cell-based; settings: read-out: Potentiator EC50; at an EC20 concentration of glutamate; average of at least three determinations
In short: (§1)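 Calcium fluorescence recorded continuously on mGluR5. Test compound added alone at t = 4 s, then an EC20 concentration of glutamate added 140 s later. Agonism is read from the response to compound alone; potentiation from the response to EC20 glutamate. Full concentration-response curves, up to 30 μM, give EC50s.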

mGluR5 [2] = assay: mGluR5 allosteric agonist activity, compound alone without glutamate; type: cell-based
In short: as §1

mGluR5 [3] = assay: Fold-shift assay of the glutamate concentration-response curve; type: cell-based; settings: 1 μM compound; leftward shift
[4] = cited from earlier work

SMILES | EC50 (mGluR5 [1]) | Allosteric agonist % Glu Max (mGluR5 [2]) | EC50 (mGluR5 [2]; read-out: Allosteric agonist EC50, absence of an EC20 of glutamate) | Fold shift of the glutamate CRC (mGluR5 [3]) | Solubility in most vehicles [4]
O=C(c1ccc(F)cc1)N1CCCC(c2nc(-c3ccc(F)cc3)no2)C1 (stereo not drawn) [16a] | 1680 ± 3620 nM |  |  |  | 
O=C(c1ccc(F)cc1)N1CCC[C@H](c2nc(-c3ccc(F)cc3)no2)C1 [ADX-47273] | 168 ± 28 nM | 65% | 9500 nM | 9 fold | 
N#Cc1cccc(C(=O)Nc2cc(-c3ccccc3)nn2-c2ccccc2)c1 [CDPPB] |  |  |  |  | poor solubility
